Experiment [1] is filed under the species Bos taurus. The experiment in a line: Activity at calf intestinal adenosine deaminase type 1 by spectrophotometric assay.
The nature of experiment [2]: Inhibition of calf intestinal adenosine deaminase type 1 by spectrophotometric assay. Set-up: species or system Bos taurus. In short, it runs like this:
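Commercial calf intestinal adenosine deaminase (type I) was assayed with adenosine as substrate plus the analogue, both in 0.05 M phosphate buffer, pH 7.0, at 25 °C. Mode of inhibition and Ki were derived from the kinetics.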

Calls of active or inactive are those of the source. The rule behind the calls is not given here.

The Km is the substrate concentration at which the rate is half of its maximum. For orientation: Vmax means the rate approached at saturating substrate. On to `C[C@@H](O)[C@@H]1O[C@@H](n2cnc3c(N)ncnc32)[C@H](O)[C@@H]1O`, for which, in experiment [1], the Km result is “inactive” and the Vmax result is “inactive”.
As for `C[C@H](O)[C@H]1O[C@@H](n2cnc3c(N)ncnc32)[C@H](O)[C@H]1O`, in experiment [1], the Km was found to be 320 µM and the maximum rate (Vmax) was determined as 25 µmol/min/mg.
Regarding `C[C@H](O)[C@H]1O[C@H](n2cnc3c(N)ncnc32)[C@@H](O)[C@@H]1O`, in experiment [1], the Km result is “inactive” and the Vmax result was “inactive”.
As usually defined, the Ki is a dissociation constant, usually derived from enzyme kinetics or from competition with a known ligand. On to `Nc1ncnc2c1ncn2[C@@H]1O[C@H]([C@H](O)CO)[C@H](O)[C@@H]1O`, for which the Ki in experiment [2] (read-out: Ki) was found to be 670 µM.
For the compound `C[C@@H](O)[C@@H]1O[C@@H](n2cnc3c(N)ncnc32)[C@H](O)[C@H]1O`, in experiment [1], the Km is 230 µM and the maximum rate (Vmax) is 0.105 µmol/min/mg.
In the same order, the values of `C[C@H](O)[C@H]1O[C@@H](n2cnc3c(N)ncnc32)[C@H](O)[C@@H]1O` are 21 µM and 61 µmol/min/mg.
Regarding `Nc1ncnc2c1ncn2[C@H]1O[C@H]([C@@H](O)CO)[C@H](O)[C@@H]1O`, the Ki in experiment [2] (read-out: Ki) turned out to be 120 µM.
In the case of `C[C@@H](O)[C@H]1O[C@H](n2cnc3c(N)ncnc32)[C@@H](O)[C@@H]1O`, in experiment [1], the Km result was “inactive” and the Vmax result was “inactive”.
As for `Nc1ncnc2c1ncn2[C@@H]1O[C@H]([C@@H](O)CO)[C@H](O)[C@H]1O`, in experiment [1], the Michaelis-Menten constant (Km) worked out at 260 µM and the Vmax came to 0.178 µmol/min/mg. For the same compound, in experiment [2] (read-out: Ki), the inhibitory constant (Ki) was found to be 180 µM.
With `C[C@H](O)[C@@H]1O[C@H](n2cnc3c(N)ncnc32)[C@@H](O)[C@@H]1O`, in experiment [1], the Km entry is “inactive” and the Vmax entry is “inactive”.
Consider `Nc1ncnc2c1ncn2[C@@H]1O[C@@H]([C@@H](O)CO)[C@@H](O)[C@H]1O`, for which, in experiment [1], the Km is 280 µM and the Vmax was determined as 0.092 µmol/min/mg. In addition, in experiment [2] (read-out: Ki), the inhibition constant (Ki) stood at 120 µM.
Take `C[C@@H](O)[C@@H]1O[C@H](n2cnc3c(N)ncnc32)[C@@H](O)[C@@H]1O`: in experiment [1], the Km result is “inactive” and the Vmax entry was “inactive”.
`Nc1ncnc2c1ncn2[C@H]1O[C@@H]([C@H](O)CO)[C@@H](O)[C@@H]1O`: in experiment [1], the Km result is “inactive” and the Vmax entry is “inactive”. The Ki entry in experiment [2] was “Not Active”.
On to `C[C@H](O)[C@@H]1O[C@@H](n2cnc3c(N)ncnc32)[C@H](O)[C@@H]1O`, for which, in experiment [1], the Km is 670 µM and the Vmax is 0.326 µmol/min/mg.
In the case of `Nc1ncnc2c1ncn2[C@H]1O[C@H]([C@H](O)CO)[C@H](O)[C@@H]1O`, the inhibition constant (Ki) in experiment [2] (read-out: Ki) was determined as 240 µM.
Take `Nc1ncnc2c1ncn2[C@@H]1O[C@H](CO)[C@@H](O)[C@H]1O`: the maximum rate (Vmax) in experiment [1] was 220 µmol/min/mg.
Take `C[C@@H](O)[C@H]1O[C@@H](n2cnc3c(N)ncnc32)[C@H](O)[C@@H]1O`: in experiment [1], the Michaelis constant (Km) was determined as 78 µM and the Vmax came to 0.792 µmol/min/mg.

Values taken from ChEMBL document CHEMBL3244227, “Hexofuranosyladenine nucleosides as substrates and inhibitors of calf intestinal adenosine deaminase” (J Med Chem, 1979).
